This is an account of results in the RNAGym collection of RNA variant scans (doi:10.1038/s41586-018-0170-7).

The labels stand for the following.
B1: tRNA (parent)
chain: GUUCCGUUGGCGUAAUGGUAACGCGUCUCCCUCCUAAGGAGAAGACUGCGGGUUCGAGUCCCGUACGGAACG

The data set covers variants of B1. Description: yeast fitness, log relative to wild type (ln ratio); higher = fitter; tRNA-Arg(CCU), competitive growth, 37 C, 1 M NaCl. The essentials: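 Fitness is the natural log of a genotype's generation count divided by that of the wild type. A combinatorial library of tRNA-Arg(CCU) variants sat on a HIS3 centromeric plasmid in BY4742 lacking the chromosomal gene, from two independent transformations. Pools grew 4 generations in SC-HIS at 30 °C, then ~6.5 generations (~26.5 h) in SC-HIS 1M NaCl at 37 °C, with three outputs per input. Generations came from OD-scaled log2 output/input frequency, inverse-variance weighted across replicates, with variants counted by 125 bp paired-end Illumina sequencing.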
Regarding GGUCCGUUGGCGUAAUGGUAACGCGUUUCCCUCCUAAGGAGAAGACUGCGGGUUCGAGUCCCGUAAGGGUUG [U2G C27U C66A A69G A70U C71U], the “yeast fitness (ln)” value is -0.431. Then GGUCCGUUGGCGUAAUGGUAACGCGUUUCCCUCCUAAGGAGAAGAUUGCGGGUUCGAGUCCCGUACGGGUUG [U2G C27U C46U A69G A70U C71U], with -0.563; and GGUCCGUUGGCGUAAUGGUAACGCGUUUCCCUCCUAAGGAGAAGACUGCGGGUUCGAGUCCCGUACGGAGUG [U2G C27U A70G C71U], with -0.178. For GGUCCGUUGGCGUAAUGGUAACGCGUUUCCCUCCUAAGGAGAAGACUGCGGGUUCGAGUCCCGUACGGGAUG [U2G C27U A69G C71U], the “yeast fitness (ln)” value is -0.152. As for GGUCCGUUGGCGUAAUGGUAACGCGUUUCCCUCCUAAGGAGAAGAUUGCGGGUUCGAGUCCCGUACGGAGUG [U2G C27U C46U A70G C71U], the figure is -0.216; as for GGUCCGUUGGCGUAAUGGUAACGCGUUUCCCUCCUAAGGAGAAGAUUGCGGGUUCGAGUCCCGUAUGGGACG [U2G C27U C46U C66U A69G], -0.211. Then GGUCCGUUGGCGUAAUGGUAACGCGUUUCCCUCCUAAGGAGAAGAUUGCGGGUUCGAGUCCCGUACGGAUCG [U2G C27U C46U A70U], with -0.00918; and GGUCCGUUGGCGUAAUGGUAACGCGUUUCCCUCCUAAGGAGAAGAUUGCGGGUUCGAGUCCCGUACGGAGCG [U2G C27U C46U A70G], with -0.0813. Consider GGUCCGUUGGCGUAAUGGUAACGCGUUUCCCUCCUAAGGAGAAGACUGCGGGUUCGAGUCCCGUAAGGGUCG [U2G C27U C66A A69G A70U], for which the “yeast fitness (ln)” value is -0.155. As for GGUCCGUUGGCGUAAUGGUAACGCGUUUCCCUCCUAAGGAGAAGACUGCGGGUUCGAGUCCCGUAAGGGGCG [U2G C27U C66A A69G A70G], the figure is -0.15. As for GGUCCGUUGGCGUAAUGGUAACGCGUUUCCCUCCUAAGGAGAAGAUUGCGGGUUCGAGUCCCGUACGGGAUG [U2G C27U C46U A69G C71U], the figure is -0.112; as for GGUCCGUUGGCGUAAUGGUAACGCGUUUCCCUCCUAAGGAGAAGAUUGCGGGUUCGAGUCCCGUACGGAACG [U2G C27U C46U], -0.0742; as for GGUCCGUUGGCGUAAUGGUAACGCGUUUCCCUCCUAAGGAGAAGACUGCGGGUUCGAGUCCCGUACGGAUUG [U2G C27U A70U C71U], -0.0745. As for GGUCCGUUGGCGUAAUGGUAACGCGUUUCCCUCCUAAGGAGAAGACUGCGGGUUCGAGUCCCGUACGGGUUG [U2G C27U A69G A70U C71U], the “yeast fitness (ln)” value is -0.518. Then GGUCCGUUGGCGUAAUGGUAACGCGUUUCCCUCCUAAGGAGAAGAUUGCGGGUUCGAGUCCCGUAUGGAUCG [U2G C27U C46U C66U A70U], with -0.0345.

With GGUCCGUUGGCGUAAUGGUAACGCGUUUCCCUCCUAAGGAGAAGAUUGCGGGUUCGAGUCCCGUAUGGAGCG [U2G C27U C46U C66U A70G], the “yeast fitness (ln)” value was -0.117. Then GGUCCGUUGGCGUAAUGGUAACGCGUUUCCCUCCUAAGGAGAAGACUGCGGGUUCGAGUCCCGUAUGGGGCG [U2G C27U C66U A69G A70G], with -0.288. As for GGUCCGUUGGCGUAAUGGUAACGCGUUUCCCUCCUAAGGAGAAGACUGCGGGUUCGAGUCCCGUAUGGGUCG [U2G C27U C66U A69G A70U], the figure is -0.212; as for GGUCCGUUGGCGUAAUGGUAACGCGUUUCCCUCCUAAGGAGAAGAUUGCGGGUUCGAGUCCCGUAAGGAAUG [U2G C27U C46U C66A C71U], -0.163; as for GGUCCGUUGGCGUAAUGGUAACGCGUUUCCCUCCUAAGGAGAAGACUGCGGGUUCGAGUCCCGUAAGGGGUG [U2G C27U C66A A69G A70G C71U], -0.247. In the case of GGUCCGUUGGCGUAAUGGUAACGCGUUUCCCUCCUAAGGAGAAGAUUGCGGGUUCGAGUCCCGUAUGGGGUG [U2G C27U C46U C66U A69G A70G C71U], the “yeast fitness (ln)” value was -0.245. Then GGUCCGUUGGCGUAAUGGUAACGCGUUUCCCUCCUAAGGAGAAGAUUGCGGGUUCGAGUCCCGUACGGGACG [U2G C27U C46U A69G], with -0.0724; and GGUCCGUUGGCGUAAUGGUAACGCGUUUCCCUCCUAAGGAGACGACUGCGGGUUCGAGUCCCGUACGGAAUG [U2G C27U A43C C71U], with -0.157; and GGUCCGUUGGCGUAAUGGUAACGCGUUUCCCUCCUAAGGAGAAGACUGCGGGUUCGAGUCCCGUAAGGAUCG [U2G C27U C66A A70U], with -0.0765. As for GGUCCGUUGGCGUAAUGGUAACGCGUUUCCCUCCUAAGGAGAAGACUGCGGGUUCGAGUCCCGUAAGGAGCG [U2G C27U C66A A70G], the figure is -0.128; as for GGUCCGUUGGCGUAAUGGUAACGCGUUUCCCUCCUAAGGAGAAGAUUGCGGGUUCGAGUCCCGUAAGGGAUG [U2G C27U C46U C66A A69G C71U], -0.301; as for GGUCCGUUGGCGUAAUGGUAACGCGUUUCCCUCCUAAGGAGAAGAUUGCGGGUUCGAGUCCCGUAAGGAGUG [U2G C27U C46U C66A A70G C71U], -0.228. As for GGUCCGUUGGCGUAAUGGUAACGCGUUUCCCUCCUAAGGAGAAGACUGCGGGUUCGAGUCCCGUACGGGGCG [U2G C27U A69G A70G], the figure is -0.217. For GGUCCGUUGGCGUAAUGGUAACGCGUUUCCCUCCUAAGGAGAAGACUGCGGGUUCGAGUCCCGUACGGGUCG [U2G C27U A69G A70U], the “yeast fitness (ln)” value is -0.0281.

Take GGUCCGUUGGCGUAAUGGUAACGCGUUUCCCUCCUAAGGAGAAGAUUGCGGGUUCGAGUCCCGUAAGGGUUG [U2G C27U C46U C66A A69G A70U C71U]: the “yeast fitness (ln)” value was -0.383. Take GGUCCGUUGGCGUAAUGGUAACGCGUUUCCCUCCUAAGGAGACGACUGCGGGUUCGAGUCCCGUAUGGAGUG [U2G C27U A43C C66U A70G C71U]: the “yeast fitness (ln)” value is -0.331. Then GGUCCGUUGGCGUAAUGGUAACGCGUUUCCCUCCUAAGGAGAAGAUUGCGGGUUCGAGUCCCGUAUGGGUCG [U2G C27U C46U C66U A69G A70U], with -0.392; and GGUCCGUUGGCGUAAUGGUAACGCGUUUCCCUCCUAAGGAGAAGAUUGCGGGUUCGAGUCCCGUAUGGGGCG [U2G C27U C46U C66U A69G A70G], with -0.187; and GGUCCGUUGGCGUAAUGGUAACGCGUUUCCCUCCUAAGGAGAAGACUGCGGGUUCGAGUCCCGUAAGGGAUG [U2G C27U C66A A69G C71U], with -0.197.

Consider GGUCCGUUGGCGUAAUGGUAACGCGUUUCCCUCCUAAGGAGAAGACUGCGGGUUCGAGUCCCGUAUGGGACG [U2G C27U C66U A69G], for which the “yeast fitness (ln)” value is -0.231. GGUCCGUUGGCGUAAUGGUAACGCGUUUCCCUCCUAAGGAGAAGACUGCGGGUUCGAGUCCCGUAUGGAAUG [U2G C27U C66U C71U]: the “yeast fitness (ln)” value was -0.194. Then GGUCCGUUGGCGUAAUGGUAACGCGUUUCCCUCCUAAGGAGAAGACUGCGGGUUCGAGUCCCGUAAGGAUUG [U2G C27U C66A A70U C71U], with -0.195.
